# Test results from publication PMC7897483 (Nucleic Acids Research, 2021).
# Legend:
# [1] = test system: colorectal carcinoma RKO cells; test: Cell viability; format: cell-based, human; conditions: 24 h, increasing concentrations
# Procedure, shortened: (§1)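 Cells plated at 10 000 per well and exposed to increasing concentrations of test compound for 24 h. HMEC were cultured per supplier guidance. Viability was read with the ApoTox-Glo viability reagent by fluorescence at 400 nm Ex/505 nm Em. Three replicates; error bars are standard deviation.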
# His-hnRNP A18 [2] = molecular target: T1, His-hnRNP A18 (Homo sapiens, UniProt Q14011); test: RNA band shift; format: binding; conditions: biotinylated hnRNP A18 RNA consensus motif 1
# T1 sequence (Q14011 1-172): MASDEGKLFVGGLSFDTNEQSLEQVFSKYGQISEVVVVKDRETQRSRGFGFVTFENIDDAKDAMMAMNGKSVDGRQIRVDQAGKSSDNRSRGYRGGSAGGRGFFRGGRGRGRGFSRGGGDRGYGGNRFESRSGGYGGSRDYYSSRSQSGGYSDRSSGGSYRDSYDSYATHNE
# Procedure, shortened: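 Recombinant full-length human His-hnRNP A18 was expressed in bacteria grown at 30°C. Protein (1 μg) was preincubated 10 min with or without increasing concentrations of test compound. Biotinylated hnRNP A18 motif 1 RNA (51 nt) was then added for 10 min at room temperature. Complexes were resolved on native polyacrylamide gels, transferred to nylon and detected by chemiluminescence with streptavidin-HRP.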
# hnRNP A18 = molecular target: T2, hnRNP A18 (Homo sapiens, UniProt Q14011); test: Cellular thermal shift assay; format: cell-based; conditions: read-out: EC50, hnRNP A18 protection from melting; LOX-IM-VI cells over expressing GFP-hnRNP A18; 3 h; 57°C
# T2 sequence (Q14011 1-172): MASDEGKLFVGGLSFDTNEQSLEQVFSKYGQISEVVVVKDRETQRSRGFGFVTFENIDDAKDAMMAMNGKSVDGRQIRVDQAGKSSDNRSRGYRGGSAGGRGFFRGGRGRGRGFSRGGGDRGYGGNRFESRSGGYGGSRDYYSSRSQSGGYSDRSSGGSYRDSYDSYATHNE
# [3] = Parallel Artificial Membrane Permeability Assay; format: in vitro ADME; conditions: pH 5.0 and 6.8, room temperature, ∼4 h; data not shown
# Procedure, shortened: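 Test compounds were made up as 10 mM DMSO stocks and filtered (0.2 μm). The assay used stirred PAMPA plates with GIT-0 lipid and an acceptor sink buffer. After permeation, UV spectra from 245 to 498 nm gave relative compound concentrations in the donor and acceptor compartments, from which effective permeability was derived.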
# [4] = molecular target: hnRNP A18 RNA Recognition Motif (RRM) (Homo sapiens, UniProt Q14011); test: NMR 1H,15N-HSQC chemical shift perturbation; format: binding; conditions: 15N-labeled hnRNP A18 RRM
# Procedure, shortened: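 Construct: human hnRNP A18 RRM (residues 1–92), expressed in E. coli BL21(DE3) as a His6-GB1 fusion in M9 medium with 15N-ammonium chloride, induced with 1 mM IPTG for 16 h at 18°C. Purified by denaturing Ni affinity with on-column refolding, then TEV cleavage.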
# [5] = test system: pancreatic cancer MiaPaca cells; test: Cell viability; format: cell-based, human; conditions: 24 h, increasing concentrations
# Procedure, shortened: as §1
# [6] = test system: normal human mammary epithelial HMEC cells; test: Cell viability; format: cell-based; conditions: 24 h
# Procedure, shortened: as §1
# Glioblastoma D54 cells = test: Cell viability; format: cell-based, human; conditions: D54, 24 h, increasing concentrations
# Procedure, shortened: as §1
# GST-hnRNP A18 = molecular target: T3, GST-hnRNP A18 (UniProt Q14011 1-172); test: fluorescence anisotropy
# T3 sequence: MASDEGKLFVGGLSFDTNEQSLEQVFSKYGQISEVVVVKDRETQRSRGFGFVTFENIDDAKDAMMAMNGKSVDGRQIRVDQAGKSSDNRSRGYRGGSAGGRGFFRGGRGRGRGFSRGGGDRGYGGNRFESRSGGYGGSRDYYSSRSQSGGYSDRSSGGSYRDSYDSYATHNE
# His-hnRNP A18 [7] = molecular target: T4, His-hnRNP A18 (human, UniProt Q14011 1-172); test: EMSA
# T4 sequence: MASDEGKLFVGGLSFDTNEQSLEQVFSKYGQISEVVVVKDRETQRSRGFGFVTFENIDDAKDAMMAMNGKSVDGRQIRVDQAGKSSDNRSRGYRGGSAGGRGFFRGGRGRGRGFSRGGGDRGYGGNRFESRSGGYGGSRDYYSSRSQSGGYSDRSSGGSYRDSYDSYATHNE
molecule,measurement,setting,value
Cc1sc(NC(=O)c2ccccc2)nc1OC(=O)c1ccccc1 [VITAS STK508411],cell viability (relative efficacy),[1],least effective
same,hnRNP A18 RNA binding activity / specificity by RNA band shift,His-hnRNP A18 [2],specifically bound hnRNP A18
same,EC50,hnRNP A18,23.8 µM
same,effective permeability (Pe),[3],> 20 ×10⁻⁶ cm/s
same,chemical shift perturbations of hnRNP A18 RRM (qualitative),[4],Chemical shift perturbations were observed
same,cell viability (relative efficacy),[5],least effective
same,toxicity to normal cells,[6],20–40%
same,cell viability (relative efficacy),Glioblastoma D54 cells,least effective
hnRNP A18 motif 1 Fl (ssRNA) RNA: GCAGAUCCAGGGUGGGAUUUUCUUGAGGAAGUUACAAAUAAGCUUGUUACA,binding result,GST-hnRNP A18,binds
hnRNP A18 motif 1 Biotin (ssRNA) RNA: GCAGAUCCAGGGUGGGAUUUUCUUGAGGAAGUUACAAAUAAGCUUGUUACA,binding result,His-hnRNP A18 [7],binds
